For 52 molecules, ED50 and Solubility results are on record in ChEMBL document CHEMBL1122496, “A new class of nonhormonal pregnancy-terminating agents. Synthesis and contragestational activity of 3,5-diaryl-s-triazoles” (J Med Chem, 1983).

The test system of data set [1] is Cricetinae gen. sp. Nature of the data set: (§1) Pregnancy-terminating activity in hamster when administered sc. The data set is classed as functional.
In data set [2] the test system is Cricetinae gen. sp. The experiment in a line: Pregnancy-terminating activity in hamster when administered perorally. The format is functional, Cricetulus griseus. The settings on record: po.
For data set [3], the system named is Rattus norvegicus. The experiment in a line: Pregnancy-terminating activity in rat when administered po. The data set is classed as functional.
The subject of data set [4] is Rattus norvegicus. The experiment in a line: Pregnancy-terminating activity in rat when administered sc. The data set is classed as functional. A digest of the protocol:
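Pregnant rats were dosed once daily for 5 consecutive days, from day 6 to day 10. Compound was given in sesame oil containing 20% benzyl benzoate to groups of 5–30 animals at three to six dose levels.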

The nature of data set [5]: Solubility in sesame oil containing 20% of benzyl benzoate. The format is physicochemical.
In data set [6] the test system is Cricetinae gen. sp. The description is as §1. The format is functional, Cricetulus griseus. A digest of the protocol: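 Pregnant hamsters were dosed daily for 5 consecutive days, from day 4 to day 8. Compound was given in sesame oil with 20% benzyl benzoate to groups of 5–30 animals at three to six dose levels. ED50 is the dose that ended pregnancy in half of the animals.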

Data set [7] deals with Rattus norvegicus. Nature of the data set: Pregnancy-terminating activity in Rat when administered sc. The data set is classed as functional. In short, it runs like this:
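Pregnant rats were dosed once daily for 5 consecutive days, from day 6 to day 10. Compound was given in sesame oil containing 20% benzyl benzoate to groups of 5–30 animals at three to six dose levels. ED50 is the dose that terminated pregnancy in 50% of the animals.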

[8] abbreviates: Cricetinae gen. sp., sc, read-out: ED50.

Bounds are passed on as bounds.

For `Cc1ccccc1-c1nc(-c2ccc(N(C)C)cc2)n[nH]1`, in data set [1] (setting [8]), the ED50 was determined as 10 mg/kg.
`Cc1cccc(-c2n[nH]c(-c3ccccc3)n2)c1`: the ED50 in data set [1] (setting [8]) is more than 20 mg/kg.
As for `CCc1ccccc1-c1n[nH]c(-c2ccc(OC)cc2)n1`, the figures for the ED50 in data set [2] and in data set [1] (setting [8]) were 5 mg/kg and 0.15 mg/kg, respectively.
`Cc1cc(Cl)ccc1-c1n[nH]c(-c2ccccc2)n1`: the figures for the ED50 in data set [2] and in data set [1] (setting [8]) were 4 mg/kg and 0.14 mg/kg, respectively.
In the case of `CCOc1cccc(-c2n[nH]c(-c3ccccc3CC)n2)c1`, the ED50 in data set [2] was 4 mg/kg; in data set [1] (setting [8]), 0.04 mg/kg; in data set [3] it was more than 10 mg/kg; in data set [4] it was 0.3 mg/kg.
`c1ccc(-c2nc3n(n2)Cc2ccccc2-3)cc1`: the Solubility in data set [5] was ~ 30 mg ml-1. Further, the values for the ED50 in data set [6] and in data set [7] were 3.5 mg/kg and 1.8 mg/kg, respectively.
Taken in the same sequence, the figures for `c1ccc(-c2nc3n(n2)CCc2ccccc2-3)cc1` were ~ 100 mg ml-1, 1 mg/kg and 16 mg/kg.
Consider `Cc1ccc(C)c(-c2n[nH]c(-c3ccccc3)n2)c1`, for which, in data set [1] (setting [8]), the ED50 is more than 10 mg/kg.
The same measure, in the same setting: under `Cc1ccccc1-c1n[nH]c(-c2ccc(-c3ccccc3)cc2)n1` stands 10 mg/kg; under `CCc1ccccc1-c1n[nH]c(-c2cc(OC)cc(OC)c2)n1`, 10 mg/kg.
As to `CCc1ccccc1-c1n[nH]c(-c2cccc(F)c2)n1`, the ED50 in data set [2] was more than 5 mg/kg; in data set [1] (setting [8]) it was 0.4 mg/kg.
Taken in the same sequence, the figures for `COc1cccc(-c2n[nH]c(-c3ccccc3CO)n2)c1` were 15 mg/kg and 0.08 mg/kg.
Taken in the same sequence, the figures for `C=CCOc1cccc(-c2nc(-c3ccccc3C)n[nH]2)c1` were 5 mg/kg and 0.15 mg/kg.
As to `Cc1ccccc1-c1n[nH]c(-c2ccc(F)cc2)n1`, in data set [1] (setting [8]), the ED50 turned out to be 3.5 mg/kg.
With `COc1cccc(-c2n[nH]c(-c3ccc(C)cc3C)n2)c1`, the ED50 in data set [2] is 10 mg/kg; in data set [1] (setting [8]), 0.04 mg/kg; in data set [3] it was more than 10 mg/kg; in data set [4] it was 0.6 mg/kg.
`Cc1ccc(Cl)cc1-c1n[nH]c(-c2ccccc2)n1`: the ED50 in data set [1] (setting [8]) amounted to 1.2 mg/kg.
As for `COc1cccc(-c2n[nH]c(-c3cccc(C)c3)n2)c1`, the ED50 in data set [1] (setting [8]) is 15 mg/kg.
As for `c1ccc(-c2nc3c4ccccc4ccn3n2)cc1`, the Solubility in data set [5] is listed as ~ 10 mg ml-1. In addition, the figures for the median effective dose (ED50) in data set [1] (setting [8]) and in data set [7] were 0.25 mg/kg and 2.5 mg/kg, respectively.
`CCCCc1ccccc1-c1n[nH]c(-c2cccc(OC)c2)n1`: the values for the ED50 in data set [2] and in data set [1] (setting [8]) were 10 mg/kg and 12 mg/kg, respectively.
Regarding `CCc1ccccc1-c1n[nH]c(-c2cccc(C)c2C)n1`, in data set [1] (setting [8]), the ED50 came to 2 mg/kg.
Take `COc1cccc(-c2n[nH]c(-c3ccccc3C=O)n2)c1`: the median effective dose (ED50) in data set [2] came to 10 mg/kg; in data set [1] (setting [8]), 0.1 mg/kg.
Consider `Cc1ccccc1-c1n[nH]c(-c2ccc(Cl)cc2)n1`, for which the median effective dose (ED50) in data set [1] (setting [8]) came to 4 mg/kg.
Consider `CCc1ccccc1-c1n[nH]c(-c2ccc(OC)c(OC)c2)n1`, for which the 50% effective dose (ED50) in data set [2] was more than 5 mg/kg; in data set [1] (setting [8]) it was 0.05 mg/kg.
Regarding `CCc1ccccc1-c1n[nH]c(-c2cccc(OC)c2OC)n1`, in data set [1] (setting [8]), the ED50 was determined as 10 mg/kg.
As for `CCc1ccccc1-c1n[nH]c(-c2cccc(-c3ccccc3)c2)n1`, the median effective dose (ED50) in data set [2] and in data set [1] (setting [8]) was 10 mg/kg each time.
For `COc1ccc(C)c(-c2n[nH]c(-c3ccccc3)n2)c1`, the ED50 in data set [1] (setting [8]) was more than 10 mg/kg.
The same measure, in the same setting: under `COc1cccc(-c2n[nH]c(-c3cc(OC)ccc3C)n2)c1` stands 1 mg/kg.
In the case of `Cc1ccccc1-c1n[nH]c(-c2ccccc2Cl)n1`, the ED50 in data set [1] (setting [8]) turned out to be 15 mg/kg.
The same measure, in the same setting: under `COc1ccc(-c2n[nH]c(-c3ccccc3)n2)c(C)c1` stands more than 10 mg/kg; under `Cc1cccc(-c2n[nH]c(-c3ccccc3C)n2)c1`, 4 mg/kg.
As for `COc1cccc(-c2n[nH]c(-c3ccc(Cl)cc3C)n2)c1`, the ED50 in data set [2] is 5 mg/kg; in data set [1] (setting [8]) it was 0.04 mg/kg; in data set [3], more than 10 mg/kg; in data set [4], 0.5 mg/kg.
Taken in the same sequence, the figures for `CCc1ccccc1-c1n[nH]c(-c2ccc3c(c2)OCO3)n1` were 3 mg/kg, 0.03 mg/kg, approximately 20 mg/kg and 0.6 mg/kg.
For the molecule `C=CCOc1cccc(-c2nc(-c3ccccc3CC)n[nH]2)c1`, the median effective dose (ED50) in data set [2] was determined as 5 mg/kg; in data set [1] (setting [8]) it was 0.12 mg/kg.
Consider `Cc1ccc(-c2n[nH]c(-c3ccccc3)n2)cc1`, for which the 50% effective dose (ED50) in data set [1] (setting [8]) was more than 20 mg/kg.
As to `Cc1ccccc1-c1n[nH]c(-c2cccc(C(F)(F)F)c2)n1`, the values for the ED50 in data set [2] and in data set [1] (setting [8]) were more than 20 mg/kg and 0.6 mg/kg, respectively.
As for `CCOc1cccc(-c2n[nH]c(-c3ccccc3C)n2)c1`, the ED50 was 5 mg/kg in data set [2] and 0.06 mg/kg in data set [1] (setting [8]).
As for `Cc1ccc(-c2n[nH]c(-c3ccccc3C)n2)cc1`, the ED50 in data set [1] (setting [8]) worked out at 20 mg/kg.
Regarding `COc1cccc(-c2n[nH]c(-c3ccccc3C(C)C)n2)c1`, the values for the ED50 in data set [2] and in data set [1] (setting [8]) were 10 mg/kg and 4 mg/kg, respectively.
`Cc1ccc(-c2n[nH]c(-c3ccccc3)n2)c(C)c1`: the ED50 in data set [2] was more than 5 mg/kg; in data set [1] (setting [8]) it was 0.2 mg/kg.
Regarding `COc1cccc(-c2n[nH]c(-c3ccc(C)cc3)n2)c1`, in data set [1] (setting [8]), the ED50 stood at 7 mg/kg.
As for `Cc1ccccc1-c1n[nH]c(-c2ccccc2C)n1`, the ED50 in data set [2] was more than 10 mg/kg; in data set [1] (setting [8]) it was 0.7 mg/kg.
`COc1cccc(-c2n[nH]c(-c3cc(Cl)ccc3C)n2)c1`: the ED50 in data set [1] (setting [8]) is 0.35 mg/kg.
Regarding `COc1cccc(-c2n[nH]c(-c3cc(C)ccc3C)n2)c1`, in data set [1] (setting [8]), the median effective dose (ED50) stood at 2.5 mg/kg.
For `c1ccc(-c2n[nH]c(-c3ccccc3)n2)cc1`, the figures for the 50% effective dose (ED50) in data set [2] and in data set [1] (setting [8]) were 10 mg/kg and 6 mg/kg, respectively.
As for `Cc1ccccc1-c1n[nH]c(-c2cccc(Cl)c2)n1`, the 50% effective dose (ED50) in data set [2] was more than 20 mg/kg; in data set [1] (setting [8]), 0.6 mg/kg.
`CC(C)c1ccccc1-c1n[nH]c(-c2ccccc2)n1`: in data set [1] (setting [8]), the 50% effective dose (ED50) is 10 mg/kg.
Consider `COc1ccccc1-c1n[nH]c(-c2ccccc2C)n1`, for which the ED50 in data set [2] is more than 5 mg/kg; in data set [1] (setting [8]) it was 0.5 mg/kg.
Regarding `CCCCc1ccccc1-c1n[nH]c(-c2ccccc2)n1`, in data set [1] (setting [8]), the ED50 turned out to be 17 mg/kg.
As to `COc1cccc(-c2n[nH]c(-c3ccccc3C)n2)c1`, the ED50 came to 5 mg/kg in data set [2] and 0.08 mg/kg in data set [1] (setting [8]).
For `CCc1ccccc1-c1n[nH]c(-c2ccccc2)n1`, in that order: 5 mg/kg and 0.15 mg/kg.
In data set [5], `Cc1ccccc1-c1n[nH]c(-c2ccccc2)n1` came in with a Solubility of more than 100 mg/mL. Further, the ED50 was 10 mg/kg in data set [2]; 0.3 mg/kg in data set [1]; 0.3 mg/kg in data set [1] (setting [8]); 2 mg/kg in data set [7]; 50 mg/kg in data set [3]; 2 mg/kg in data set [4].
With `COc1cccc(-c2nc(-c3ccc(OC)cc3C)n[nH]2)c1`, the ED50 in data set [2] was more than 5 mg/kg; in data set [1] (setting [8]) it was 0.2 mg/kg.
